Assay [1] can be described thus: Lipolytic activity in isolated rabbit fat cells assessed as glycerol production per gram of cells at 3300 ng measured every hour. Type of assay: functional, Oryctolagus cuniculus.
Assay [2] has as its system Zone of skin. In words: Melanotropic activity in frog skin assessed as skin darkening at 6 ng relative to control. Type of assay: functional, Anura. An outline of the steps:
(§1)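 Skin-darkening activity of the synthetic peptides measured in vitro on isolated frog skin.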

Assay [3] relates to Zone of skin. In words: Melanotropic activity in frog skin assessed as skin darkening at 6 ng relative to beta-c1-MSH. Format: functional, Anura. The essentials: as §1
Assay [4] relates to Zone of skin. Briefly: Melanotropic activity in frog skin assessed as skin darkening at 18 ng relative to control. Type of assay: functional, Anura. The essentials: as §1
Assay [5] can be described thus: Lipolytic activity in isolated rabbit fat cells assessed as glycerol production per gram of cells at 1100 ng measured every hour. Format: functional, Oryctolagus cuniculus.
A short description of assay [6]: Lipolytic activity in isolated rabbit fat cells assessed as glycerol production per gram of cells at 1100 ng measured every hour relative to beta-c1-MSH. Type of assay: functional, Oryctolagus cuniculus.
The test system of assay [7] is Zone of skin. Briefly: Melanotropic activity in frog skin assessed as skin darkening at 2.3 ng relative to control. Format: functional, Anura. An outline of the steps:
as §1

Assay [8] deals with Zone of skin. In words: Melanotropic activity in frog skin assessed as skin darkening at 6.9 ng relative to control. Type of assay: functional, Anura. The essentials:
as §1

Assay [9] can be described thus: Lipolytic activity in isolated rabbit fat cells assessed as glycerol production per gram of cells at 66 ng measured every hour. Format: functional, Oryctolagus cuniculus.
Assay [10] is described as follows: Lipolytic activity in isolated rabbit fat cells assessed as glycerol production per gram of cells at 22 ng measured every hour. Type of assay: functional, Oryctolagus cuniculus.
Assay [11] can be described thus: Lipolytic activity in isolated rabbit fat cells assessed as glycerol production per gram of cells at 37 ng measured every hour relative to beta-c1-MSH. Type of assay: functional, Oryctolagus cuniculus.
The nature of assay [12]: Lipolytic activity in isolated rabbit fat cells assessed as glycerol production per gram of cells at 37 ng measured every hour. Type of assay: functional, Oryctolagus cuniculus.
The nature of assay [13]: Lipolytic activity in isolated rabbit fat cells assessed as glycerol production per gram of cells at 111 ng measured every hour. Format: functional, Oryctolagus cuniculus.
The test system of assay [14] is Zone of skin. Briefly: Melanotropic activity in frog skin assessed as skin darkening at 2.6 ng relative to control. Type of assay: functional, Anura. The essentials:
as §1

The test system of assay [15] is Zone of skin. Briefly: Melanotropic activity in frog skin assessed as skin darkening at 7.8 ng relative to control. Type of assay: functional, Anura. An outline of the steps:
as §1

Assay [16] is described as follows: Lipolytic activity in isolated rabbit fat cells assessed as glycerol production per gram of cells at 22 ng measured every hour relative to beta-b-MSH. Type of assay: functional, Oryctolagus cuniculus.
Assay [17] concerns Zone of skin. In words: Melanotropic activity in frog skin assessed as skin darkening at 2.6 ng relative to beta-b-MSH. Format: functional, Anura. The essentials:
as §1

Assay [18] concerns Zone of skin. Briefly: Melanotropic activity in frog skin assessed as skin darkening at 3 ng relative to control. Format: functional, Anura. The essentials: as §1
The test system of assay [19] is Zone of skin. Briefly: Melanotropic activity in frog skin assessed as skin darkening at 9 ng relative to control. Type of assay: functional, Anura. The essentials:
as §1

In assay [20] the test system is Zone of skin. In words: Melanotropic activity in frog skin assessed as skin darkening at 2.7 ng relative to beta-b-MSH. Format: functional, Anura. An outline of the steps: as §1
Assay [21] deals with Zone of skin. Briefly: Melanotropic activity in frog skin assessed as skin darkening at 8.1 ng relative to control. Format: functional, Anura. The essentials: as §1
The subject of assay [22] is Zone of skin. Briefly: Melanotropic activity in frog skin assessed as skin darkening at 2.7 ng relative to control. Type of assay: functional, Anura. The essentials:
as §1

Where a SMILES comes first, the peptide text is derived from it. The star is where a group is joined. For = O=C*

With H-DGGPYKMQHGRWGSPPKD-OH, the Activity in assay [1] was found to be 0.37 µmol; in the assay with Zone of skin [2], 5.5%; in the assay with Zone of skin [3], 0.8%; with Zone of skin [4], 7.8%; in [5], 0.19 µmol; in [6], 0.001%.
For the molecule `CSCC[C@H](NC(=O)[C@H](CCCCN)NC(=O)[C@H](Cc1ccc(O)cc1)NC(=O)[C@@H]1CCCN1C(=O)CNC(=O)[C@H](CO)NC(=O)[C@@H](N)CC(=O)O)C(=O)N[C@@H](CCC(=O)O)C(=O)N[C@@H](Cc1cnc[nH]1)C(=O)N[C@@H](Cc1ccccc1)C(=O)N[C@@H](CCCNC(=N)N)C(=O)N[C@@H](Cc1c[nH]c2ccccc12)C(=O)NCC(=O)N[C@@H](CO)C(=O)N1CCC[C@H]1C(=O)N1CCC[C@H]1C(=O)N[C@@H](CCCCN)C(=O)N[C@@H](CC(=O)O)C(=O)O` (stereo in doubt; form 2), the Activity in the assay with Zone of skin [7] was determined as 29.1%; with Zone of skin [8], 44.6%; in assay [9], 3.76 µmol; in [10], 1.38 µmol.
Consider `CSCC[C@H](NC(=O)[C@H](CCCCN)NC(=O)[C@H](Cc1ccc(O)cc1)NC(=O)[C@@H]1CCCN1C(=O)CNC(=O)CNC(=O)[C@@H](N)CC(=O)O)C(=O)N[C@@H](CCC(N)=O)C(=O)N[C@@H](Cc1cnc[nH]1)C(=O)N[C@@H](Cc1ccccc1)C(=O)N[C@@H](CCCNC(=N)N)C(=O)N[C@@H](Cc1cn(C=O)c2ccccc12)C(=O)NCC(=O)N[C@@H](CO)C(=O)N1CCC[C@H]1C(=O)N1CCC[C@H]1C(=O)N[C@@H](CCCCN)C(=O)N[C@@H](CC(=O)O)C(=O)O` (H-DGGPYKMQHFRW(For)GSPPKD-OH), for which the Activity in [11] was determined as 10.2%; in the assay on Zone of skin [2], 32.8%; in the assay with Zone of skin [3], 39.7%; in the assay on Zone of skin [4] it was 52.4%; in assay [12], 1.09 µmol; in [13], 2.05 µmol.
In the case of H-DGGPYKMQHFRFGSPPKD-OH, the Activity came out at 1.63 µmol in [1]; 26.2% in the assay on Zone of skin [2]; 28% in the assay with Zone of skin [3]; 38.2% with Zone of skin [4]; 1.29 µmol in [5]; 0.006% in [6].
H-DEGPYKMEHFRWGSPPKD-OH: the Activity in the assay with Zone of skin [14] was found to be 49.6%; in assay [9], 3.49 µmol; in the assay with Zone of skin [15], 69.8%; in assay [16] it was 102.4%; in assay [10], 1.62 µmol; in the assay on Zone of skin [17] it was 355.6%.
For the molecule H-DGGPYKMQHFRWGSPPKD-OH, the Activity with Zone of skin [18] stood at 32.7%; in the assay on Zone of skin [2], 62%; with Zone of skin [19], 63.5%; in the assay on Zone of skin [4], 71%; in assay [12] it was 2.94 µmol; in assay [13], 3.6 µmol.
H-DGGPYKMRHFRWGSPPKD-OH: the Activity stood at 34.2% in assay [11]; 17.1% with Zone of skin [2]; 10.5% with Zone of skin [3]; 24.6% with Zone of skin [4]; 1.73 µmol in [12]; 3.12 µmol in [13].
As to `CSCC[C@H](NC(=O)[C@H](CCCCN)NC(=O)[C@H](Cc1ccc(O)cc1)NC(=O)[C@@H]1CCCN1C(=O)CNC(=O)[C@H](CO)NC(=O)[C@@H](N)CC(=O)O)C(=O)N[C@@H](CCC(=O)O)C(=O)N[C@@H](Cc1cnc[nH]1)C(=O)N[C@@H](Cc1ccccc1)C(=O)N[C@@H](CCCNC(=N)N)C(=O)N[C@@H](Cc1c[nH]c2ccccc12)C(=O)NCC(=O)N[C@@H](CO)C(=O)N1CCC[C@H]1C(=O)N1CCC[C@H]1C(=O)N[C@@H](CCCCN)C(=O)N[C@@H](CC(=O)O)C(=O)O` (stereo in doubt; form 1), the Activity was determined as 3.61 µmol in [9]; 40.2% in [11]; 120.2% in the assay on Zone of skin [20]; 49.6% in the assay on Zone of skin [21]; 1.78 µmol in assay [12]; 95.5% in [16]. For the same molecule, the Activity in assay [10] stood at 1.18 µmol; in the assay on Zone of skin [22] it was 30.1%; in [13] it was 2.96 µmol.

These data come from ChEMBL document CHEMBL3244422, “Synthesis and biological activity of beta-melanotropins and analogues” (1977).
